inhibition, half-life and Activity data for one molecule are collected here from ChEMBL document CHEMBL4376814, “Novel cyclin-dependent kinase 9 (CDK9) inhibitor with suppression of cancer stemness activity against non-small-cell lung cancer” (Eur J Med Chem, 2019).

In data set [1] the target is Tyrosine-protein kinase Lyn (Homo sapiens) (UniProt P07948). Put plainly: Inhibition of recombinant full-length human LYN at 1 uM using poly(Glu, Tyr) 4:1 as substrate measured after 40 mins in presence of [gamma33P]ATP by scintillation counting method relative to control.
Sequence of Tyrosine-protein kinase Lyn (Homo sapiens) (P07948 2-512 limits assumed): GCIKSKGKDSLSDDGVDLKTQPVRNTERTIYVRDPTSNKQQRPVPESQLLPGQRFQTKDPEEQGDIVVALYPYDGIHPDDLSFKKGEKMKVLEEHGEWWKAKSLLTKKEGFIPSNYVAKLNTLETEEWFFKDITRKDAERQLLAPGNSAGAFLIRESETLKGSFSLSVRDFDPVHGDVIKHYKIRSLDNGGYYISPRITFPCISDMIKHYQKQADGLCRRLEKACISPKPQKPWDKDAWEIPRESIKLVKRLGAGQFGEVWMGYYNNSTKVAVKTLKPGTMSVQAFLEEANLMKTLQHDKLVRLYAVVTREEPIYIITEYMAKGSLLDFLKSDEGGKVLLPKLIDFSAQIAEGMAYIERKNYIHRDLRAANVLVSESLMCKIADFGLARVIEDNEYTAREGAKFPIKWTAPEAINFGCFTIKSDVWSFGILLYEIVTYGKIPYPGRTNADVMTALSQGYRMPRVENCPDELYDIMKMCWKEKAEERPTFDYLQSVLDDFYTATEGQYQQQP
Data set [2] deals with Tyrosine-protein kinase Lck (Homo sapiens) (UniProt P06239). The experiment in a line: Inhibition of recombinant full-length human LCK activated at 1 uM using KVEKIGEGTYGVVYK as substrate measured after 40 mins in presence of [gamma33P]ATP by scintillation counting method relative to control.
Sequence of Tyrosine-protein kinase Lck (Homo sapiens) (P06239 2-509 limits assumed): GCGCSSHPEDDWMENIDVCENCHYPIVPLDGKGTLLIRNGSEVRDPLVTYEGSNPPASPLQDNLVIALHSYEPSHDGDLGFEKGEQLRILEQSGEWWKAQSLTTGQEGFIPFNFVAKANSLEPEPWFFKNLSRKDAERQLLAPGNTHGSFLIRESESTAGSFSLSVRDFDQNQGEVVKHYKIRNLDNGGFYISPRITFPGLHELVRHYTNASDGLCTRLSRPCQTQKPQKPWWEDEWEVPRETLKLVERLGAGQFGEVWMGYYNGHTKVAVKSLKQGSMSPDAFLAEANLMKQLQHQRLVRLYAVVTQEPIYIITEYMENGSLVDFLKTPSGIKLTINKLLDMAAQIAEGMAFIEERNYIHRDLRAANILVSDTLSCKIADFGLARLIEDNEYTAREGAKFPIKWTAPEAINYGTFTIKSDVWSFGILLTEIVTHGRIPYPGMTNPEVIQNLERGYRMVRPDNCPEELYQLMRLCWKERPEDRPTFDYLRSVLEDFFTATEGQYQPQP
Data set [3] has as its system A549. Put plainly: Antiproliferative activity against human A549 cells assessed as inhibition of cell viability at 10 uM after 72 hrs by CCK-8 assay relative to control. It is filed as functional. The conditions noted are these: A549, 72 h. In short, it runs like this: (§1)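 Single-concentration viability screen using CCK-8. Cells were seeded at 3000/well and treated for 72 h. A450 read after 1-4 h with reagent. Percent inhibition calculated against untreated control and blank wells as (Ac−As)/(Ac−Ab)×100%.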
On the technique in general: Tetrazolium dyes change colour on reduction, which living cells bring about.

The species named for data set [4] is Homo sapiens. The experiment in a line: Inhibition of recombinant human PRAK R291E mutant at 1 uM using KKLRRTLSVA as substrate measured after 40 mins in presence of [gamma33P]ATP by scintillation counting method relative to control.
A short description of data set [5]: Half life in CD-1 mouse liver microsomes at 2 uM in presence of NADPH measured up to 1 hr by HPLC analysis. The class given is ADME, Microsome. In short, it runs like this:
(§2)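 Drug at 2 µM incubated at 37 °C with male liver microsomes at 1 mg/mL, in 0.1 M phosphate buffer pH 7.4 with MgCl2. After 5 min preincubation, reaction started with NADPH. Samples (n=3) taken at 0, 10, 20, 30, 45 and 60 min, quenched with ice-cold acetonitrile, spun, and analysed by HPLC. t1/2 derived from the fitted rate constant k.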
On the technique in general: Microsomes from liver hold many membrane-bound enzymes, among them those of drug oxidation.

Data set [6] deals with CDK18/Cyclin Y (Homo sapiens), Q07002+Q8ND76 [T166M]. The experiment in a line: Inhibition of recombinant full length human cyclinY/CDK18 T166M mutant at 1 uM using YRRAAVPPSPSLS as substrate measured after 40 mins in presence of [gamma33P]ATP by scintillation counting method relative to control. It is filed as protein-complex assay. In outline:
(§3)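 Single-point inhibition at 1 µM was measured in the Eurofins KinaseProfiler panel. Values are the mean of two independent experiments.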

The subject of data set [7] is NCI-H1299. Put plainly: Induction of apoptosis in human H1299 cells assessed as late apoptotic cells at 0.25 uM after 48 hrs by AnnexinV-FITC/PI staining-based flow cytometric analysis (reference value: 1.77%). It is filed as functional.
Data set [8] has as its system Serine/threonine-protein kinase Sgk2 (Homo sapiens), Q9HBY8 [S416D]. Put plainly: Inhibition of recombinant human SGK2 S416D mutant (54 to end residues) at 1 uM using GRPRTSSFAEGKK as substrate measured after 40 mins in presence of [gamma33P]ATP by scintillation counting method relative to control.
Data set [9] concerns the target Serine/threonine-protein kinase 35 (Homo sapiens) (UniProt Q8TDR2). The experiment in a line: Inhibition of full length recombinant human CLIK1 at 1 uM using RSRSRSRSRSRSRSR as substrate measured after 40 mins in presence of [gamma33P]ATP by scintillation counting method relative to control.
Data set [10] has as its system MCF7. Put plainly: Antiproliferative activity against human MCF7 cells assessed as inhibition of cell viability at 10 uM after 72 hrs by CCK-8 assay relative to control. The class given is functional. The following applies: MCF7, 72 h. In short, it runs like this:
as §1

For data set [11], the system named is NCI-H1299. Put plainly: Induction of apoptosis in human H1299 cells assessed as early apoptotic cells at 0.5 uM after 48 hrs by AnnexinV-FITC/PI staining-based flow cytometric analysis (reference value: 0.248%). It is filed as functional.
The target in data set [12] is Casein kinase I isoform delta (Homo sapiens) (UniProt P48730). Put plainly: Inhibition of recombinant human CK1delta (1 to 294 residues) at 1 uM using KRRRALS(p)VASLPGL as substrate measured after 40 mins in presence of [gamma33P]ATP by scintillation counting method relative to control.
Data set [13] addresses Serine/threonine-protein kinase SBK1 (Homo sapiens) (UniProt Q52WX2). The experiment in a line: Inhibition of recombinant full-length human SBK1 at 1 uM using KKLRRTLSVA as substrate measured after 120 mins in presence of [gamma33P]ATP by scintillation counting method relative to control.
The target of data set [14] is Cyclin-dependent kinase 9 (Homo sapiens) (UniProt P50750). The conditions noted are these: 0.25 uM.
Data set [15] relates to Proto-oncogene tyrosine-protein kinase receptor Ret (Homo sapiens), P07949 [V804L]. The experiment in a line: Inhibition of human Ret V804L mutant (658 to end residues) at 1 uM using KKKVSRSGLYRSPSMPENLNRPR as substrate measured after 40 mins in presence of [gamma33P]ATP by scintillation counting method relative to control. In outline: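 Percent inhibition of kinase activity at a single compound concentration, measured by the outsourced Eurofins KinaseProfiler panel. Values are the mean of two independent experiments.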
Sequence of Proto-oncogene tyrosine-protein kinase receptor Ret (Homo sapiens), P07949 [V804L] (P07949 whole entry V804L): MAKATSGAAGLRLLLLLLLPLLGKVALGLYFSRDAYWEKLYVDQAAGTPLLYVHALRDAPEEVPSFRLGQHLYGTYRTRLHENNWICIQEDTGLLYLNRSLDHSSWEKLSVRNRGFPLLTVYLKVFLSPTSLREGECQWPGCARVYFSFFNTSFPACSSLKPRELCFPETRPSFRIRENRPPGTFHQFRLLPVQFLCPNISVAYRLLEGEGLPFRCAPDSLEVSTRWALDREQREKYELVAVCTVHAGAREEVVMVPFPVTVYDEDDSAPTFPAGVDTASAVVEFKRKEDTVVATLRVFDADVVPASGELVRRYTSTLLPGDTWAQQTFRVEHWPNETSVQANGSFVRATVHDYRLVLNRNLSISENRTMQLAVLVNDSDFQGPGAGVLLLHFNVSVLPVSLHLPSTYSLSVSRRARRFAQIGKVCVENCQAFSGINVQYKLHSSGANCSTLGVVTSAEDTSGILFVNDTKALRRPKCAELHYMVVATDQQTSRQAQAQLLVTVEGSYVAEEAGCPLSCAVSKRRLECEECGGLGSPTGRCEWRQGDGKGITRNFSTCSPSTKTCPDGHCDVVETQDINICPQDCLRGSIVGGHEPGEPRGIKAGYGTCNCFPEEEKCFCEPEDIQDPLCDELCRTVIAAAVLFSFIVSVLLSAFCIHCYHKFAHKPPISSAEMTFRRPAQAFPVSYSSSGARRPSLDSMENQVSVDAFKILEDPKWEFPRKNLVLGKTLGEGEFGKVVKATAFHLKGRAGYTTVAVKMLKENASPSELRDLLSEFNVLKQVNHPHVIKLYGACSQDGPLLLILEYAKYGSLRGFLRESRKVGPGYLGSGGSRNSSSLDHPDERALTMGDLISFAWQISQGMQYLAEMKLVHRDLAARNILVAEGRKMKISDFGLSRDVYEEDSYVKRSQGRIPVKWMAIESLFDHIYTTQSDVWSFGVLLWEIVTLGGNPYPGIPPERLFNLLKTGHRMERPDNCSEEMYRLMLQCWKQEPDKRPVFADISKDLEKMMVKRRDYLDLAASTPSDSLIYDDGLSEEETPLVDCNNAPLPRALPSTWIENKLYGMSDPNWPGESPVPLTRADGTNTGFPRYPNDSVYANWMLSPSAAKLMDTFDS

Data set [16] concerns the target Serine/threonine-protein kinase VRK1 (Homo sapiens) (UniProt Q99986). Put plainly: Inhibition of human VRK1 at 1 uM by radiometric method relative to control.
The species entered for data set [17] is Homo sapiens. The experiment in a line: Inhibition of recombinant full-length human JNK2alpha2 S51N mutant at 1 uM using ATF2 as substrate measured after 40 mins in presence of [gamma33P]ATP by scintillation counting method relative to control.
The nature of data set [18]: Half life in Beagle dog liver microsomes at 2 uM in presence of NADPH measured up to 1 hr by HPLC analysis. The class given is ADME, Canis lupus familiaris, Microsome. In outline: as §2
Data set [19] has as its target Phosphorylase b kinase gamma catalytic chain, skeletal muscle/heart isoform (Homo sapiens) (UniProt Q16816). Put plainly: Inhibition of recombinant full-length human PhKgamma1 at 1 uM using KKLNRTLSFAEPG as substrate measured after 120 mins in presence of [gamma33P]ATP by scintillation counting method relative to control.
The target of data set [20] is Serine/threonine-protein kinase pim-2 (Homo sapiens) (UniProt Q9P1W9). The experiment in a line: Inhibition of recombinant human Pim-2 (2 to end residues) at 1 uM using RSRHSSYPAGT as substrate measured after 40 mins in presence of [gamma33P]ATP by scintillation counting method relative to control.
Sequence of Serine/threonine-protein kinase pim-2 (Homo sapiens) (Q9P1W9 whole entry, looked up): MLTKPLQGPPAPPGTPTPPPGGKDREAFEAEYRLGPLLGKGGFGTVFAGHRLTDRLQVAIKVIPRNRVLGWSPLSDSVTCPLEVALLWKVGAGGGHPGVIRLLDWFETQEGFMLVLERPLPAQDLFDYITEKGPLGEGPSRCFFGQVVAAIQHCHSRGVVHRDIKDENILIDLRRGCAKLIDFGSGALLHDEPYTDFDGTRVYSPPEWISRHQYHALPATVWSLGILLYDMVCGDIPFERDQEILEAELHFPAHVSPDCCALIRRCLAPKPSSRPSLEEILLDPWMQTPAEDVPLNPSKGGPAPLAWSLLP
For data set [21], the target named is Calcium/calmodulin-dependent protein kinase type 1B (Homo sapiens) (UniProt Q6P2M8). Put plainly: Inhibition of full-length recombinant human CaMK1 beta at 1 uM using KKLRRTLSFAEPG as substrate measured after 40 mins in presence of [gamma33P]ATP by scintillation counting method relative to control. In outline:
as §3

The subject of data set [22] is Serine/threonine-protein kinase Sgk1 (Homo sapiens), O00141 [S422D]. The experiment in a line: Inhibition of recombinant human SGK S422D mutant (60 to end residues) at 1 uM using GRPRTSSFAEGKK as substrate measured after 40 mins in presence of [gamma33P]ATP by scintillation counting method relative to control.
Data set [23] relates to NCI-H1299. The experiment in a line: Antiproliferative activity against human H1299 cells assessed as inhibition of cell viability at 1 uM after 72 hrs by CCK-8 assay relative to control. The class given is functional. The following applies: NCI-H1299, 72 h. In short, it runs like this: as §1
Data set [24] has as its target Tyrosine-protein kinase Lck (Homo sapiens) (UniProt P06239). The experiment in a line: Inhibition of recombinant full-length human LCK at 1 uM using Cdc2 peptide as substrate measured after 40 mins in presence of [gamma33P]ATP by scintillation counting method relative to control.

Calls of active or inactive are those of the source.

Sequence of Calcium/calmodulin-dependent protein kinase type 1B (Homo sapiens) (Q6P2M8 whole entry): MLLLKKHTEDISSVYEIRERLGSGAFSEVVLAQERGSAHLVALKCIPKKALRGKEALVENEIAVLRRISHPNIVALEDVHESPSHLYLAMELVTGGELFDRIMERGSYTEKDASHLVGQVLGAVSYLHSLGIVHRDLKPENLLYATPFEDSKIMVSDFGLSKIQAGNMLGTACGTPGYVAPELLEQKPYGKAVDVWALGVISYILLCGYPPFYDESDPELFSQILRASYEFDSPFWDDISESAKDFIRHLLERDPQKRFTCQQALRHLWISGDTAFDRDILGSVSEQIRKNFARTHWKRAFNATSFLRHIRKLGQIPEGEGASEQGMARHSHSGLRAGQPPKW
Sequence of Serine/threonine-protein kinase Sgk1 (Homo sapiens), O00141 [S422D] (O00141 whole entry S422D): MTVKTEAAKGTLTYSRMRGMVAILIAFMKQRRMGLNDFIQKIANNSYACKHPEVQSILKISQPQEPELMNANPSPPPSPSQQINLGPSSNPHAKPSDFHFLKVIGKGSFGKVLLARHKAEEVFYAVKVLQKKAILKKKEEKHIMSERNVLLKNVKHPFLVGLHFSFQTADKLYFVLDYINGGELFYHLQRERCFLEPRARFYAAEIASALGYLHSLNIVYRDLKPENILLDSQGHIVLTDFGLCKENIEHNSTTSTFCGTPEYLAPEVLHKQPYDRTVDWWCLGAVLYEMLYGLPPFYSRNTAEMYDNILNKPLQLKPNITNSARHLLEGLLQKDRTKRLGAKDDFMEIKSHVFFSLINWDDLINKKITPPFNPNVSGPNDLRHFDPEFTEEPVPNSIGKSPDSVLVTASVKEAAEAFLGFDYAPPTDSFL
Sequence of Serine/threonine-protein kinase 35 (Homo sapiens) (Q8TDR2 whole entry): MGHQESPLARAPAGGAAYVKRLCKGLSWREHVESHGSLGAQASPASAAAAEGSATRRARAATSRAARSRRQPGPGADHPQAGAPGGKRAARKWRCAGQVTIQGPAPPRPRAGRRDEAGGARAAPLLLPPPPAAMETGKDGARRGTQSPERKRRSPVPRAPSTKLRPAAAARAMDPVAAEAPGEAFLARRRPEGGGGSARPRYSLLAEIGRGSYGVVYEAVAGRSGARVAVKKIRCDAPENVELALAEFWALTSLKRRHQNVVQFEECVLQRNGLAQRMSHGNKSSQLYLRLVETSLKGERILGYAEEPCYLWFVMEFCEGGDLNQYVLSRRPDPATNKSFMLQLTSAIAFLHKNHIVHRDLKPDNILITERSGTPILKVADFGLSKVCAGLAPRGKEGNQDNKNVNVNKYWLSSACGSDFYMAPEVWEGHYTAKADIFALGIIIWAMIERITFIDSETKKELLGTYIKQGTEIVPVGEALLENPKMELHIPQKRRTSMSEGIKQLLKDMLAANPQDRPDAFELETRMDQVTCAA
Sequence of Serine/threonine-protein kinase VRK1 (Homo sapiens) (Q99986 whole entry): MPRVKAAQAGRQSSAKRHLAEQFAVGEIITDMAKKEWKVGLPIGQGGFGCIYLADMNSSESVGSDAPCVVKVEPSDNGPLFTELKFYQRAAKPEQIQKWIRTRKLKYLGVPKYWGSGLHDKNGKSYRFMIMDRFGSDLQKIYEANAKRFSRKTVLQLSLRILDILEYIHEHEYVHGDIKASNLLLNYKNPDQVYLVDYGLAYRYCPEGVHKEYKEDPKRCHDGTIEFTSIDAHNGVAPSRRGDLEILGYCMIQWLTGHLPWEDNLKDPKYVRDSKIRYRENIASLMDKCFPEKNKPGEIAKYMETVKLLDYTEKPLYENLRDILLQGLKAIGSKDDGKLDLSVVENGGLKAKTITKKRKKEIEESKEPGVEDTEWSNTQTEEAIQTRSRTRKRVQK
Sequence of Phosphorylase b kinase gamma catalytic chain, skeletal muscle/heart isoform (Homo sapiens) (Q16816 whole entry, looked up, canonical isoform): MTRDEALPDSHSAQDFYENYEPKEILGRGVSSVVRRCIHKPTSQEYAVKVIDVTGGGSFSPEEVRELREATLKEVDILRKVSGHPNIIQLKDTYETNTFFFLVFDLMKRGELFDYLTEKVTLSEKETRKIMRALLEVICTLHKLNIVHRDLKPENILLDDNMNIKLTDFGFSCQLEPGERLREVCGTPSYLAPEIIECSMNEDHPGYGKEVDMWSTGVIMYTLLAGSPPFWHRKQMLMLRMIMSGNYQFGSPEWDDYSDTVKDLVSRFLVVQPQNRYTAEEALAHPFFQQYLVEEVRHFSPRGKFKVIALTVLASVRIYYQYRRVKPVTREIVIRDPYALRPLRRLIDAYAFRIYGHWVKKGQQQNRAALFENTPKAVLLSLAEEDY
Sequence of Serine/threonine-protein kinase SBK1 (Homo sapiens) (Q52WX2 whole entry): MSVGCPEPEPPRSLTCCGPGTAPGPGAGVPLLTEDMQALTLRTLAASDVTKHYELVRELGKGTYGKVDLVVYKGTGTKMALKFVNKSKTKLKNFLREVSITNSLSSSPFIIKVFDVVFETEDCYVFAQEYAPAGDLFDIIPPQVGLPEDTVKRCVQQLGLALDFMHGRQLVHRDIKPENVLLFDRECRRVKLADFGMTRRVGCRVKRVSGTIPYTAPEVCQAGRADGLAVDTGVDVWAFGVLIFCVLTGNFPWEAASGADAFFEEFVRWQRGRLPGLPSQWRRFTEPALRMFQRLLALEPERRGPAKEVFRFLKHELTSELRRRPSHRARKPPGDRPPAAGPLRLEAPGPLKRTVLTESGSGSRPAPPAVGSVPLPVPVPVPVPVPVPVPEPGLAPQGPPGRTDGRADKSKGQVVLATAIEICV

`CN(C)C(=O)c1cc2cnc(Nc3ccc(NC(=O)CCCCCCCN=C=S)cc3)nc2n1C1CCCC1`: the inhibition (as a rule, the drop in the measured response relative to a control, in per cent) in [1] was 25%; in data set [2], 26%; in data set [4], 3%; in [6], 11%; in data set [8] it was 14%; in data set [9], 14%. The inhibition in data set [12] is -2%; in data set [13], 88%; in data set [15], 46%; in data set [16] it was 0%; in [17] it was 40%; in data set [19], 71%. The inhibition in data set [20] is -1%; in data set [21], 11%; in data set [22] it was 24%; in data set [24], 33%. The figures for the inhibition at 10 µM in data set [3] and in [10] were 99.2% and 98%, respectively. In addition, the half-life (as a rule, the time needed for the level to fall by half in the phase considered) at 2 µM in [5] worked out at 23.1 min; in data set [18] it was 26.7 min. Also, the results for the Activity in [7] and in data set [11] were 2.24% and 0.758%, respectively. Also, the inhibition entry in data set [14] is “Active”. Further, in [23], the inhibition at 1 µM came to 87.4%.
